pIC50: −log10 of the molar value.
Tests used:
[1] = system: SCUi24-diff (spontaneously differentiated SCUi24 iPSCs); assay: Cells with <2N DNA by FACS of permeabilized cells stained with PI; assay type: cell-based, human; conditions: read-out: IC50 DNA (50% of cells with <2N DNA)
Method in brief: (§1)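 Cells were exposed to a range of test compound concentrations alongside vehicle (DMSO) controls. They were then permeabilized, stained with propidium iodide, and DNA content was read by flow cytometry. IC50 is the concentration at which 50% of cells hold <2N DNA, from 3 independent repetitions with SEM. Line averages and differentiated/pluripotent ratios are derived from these IC50s. NTERA-2 was also run as a time course at 5 μM, normalized to vehicle at each time point.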

[2] = system: human pluripotent cells (ESCs, iPSCs, ECCs); assay: ATP loss, summary over pluripotent cell lines; assay type: cell-based
Method in brief: (§2)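 Cellular ATP was measured with a CellTiter-Glo luminescence viability assay after exposure to a concentration range of test compound. IC50 is the average of three independent assays. Mean IC50s across differentiated or human pluripotent lines, and their ratio, are derived from the per-line values.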

differentiated cells [3] = assay: ATP loss, summary over differentiated cell lines; assay type: cell-based; conditions: read-out: IC50 ATP loss, on average
Method in brief: as §2

human pluripotent cells = assay: DNA loss; assay type: cell-based
Method in brief: as §1

differentiated cells [4] = assay: DNA loss; assay type: cell-based; conditions: read-out: IC50 DNA loss, on average; average over differentiated cells
Method in brief: as §1

[5] = system: human pluripotent cells (ESC, iPSC, ECC lines); assay: PCD / live cell loss; assay type: cell-based; conditions: ratio of average IC50
Method in brief: (§3)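 Cells were seeded so that vehicle wells stayed subconfluent, then treated with a range of test compound concentrations for 4 days. Without permeabilization, they were stained with annexin-V-FITC and propidium iodide and analysed by flow cytometry. Double-negative cells (Q3) were scored as live and Q1+Q2 as programmed death. Vehicle was set to 100% viable and 0% dead. Results are the mean of three independent assays with SEM; group averages and ratios are derived from the IC50s.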

differentiated cells [6] = assay: PCD / live cell loss; assay type: cell-based; conditions: read-out: IC50 initiation of PCD, on average; average over differentiated cells
Method in brief: as §3

VeroE6 cells = assay: Inhibition of cell proliferation; assay type: cell-based, monkey; conditions: read-out: IC50 inhibition of proliferation
differentiated cells [7] = assay: Inhibition of cell proliferation; assay type: cell-based; conditions: read-out: IC50 inhibition of proliferation; insensitive differentiated cells
H108 fibroblasts = assay: Immunoblotting of total cell extracts; assay type: cell-based, human
Method in brief: (§4)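 Cells were cultured with 2.5 μM test compound for up to 96 h, and attached plus unattached cells were pooled. Whole-cell RIPA lysates were run on 4–12% Bis-Tris gels, transferred to nitrocellulose and blocked in 5% milk/TBS. Primary antibodies went on overnight at 4°C, followed by infrared secondary antibodies and imager quantitation. Each blot carried untreated U2OS as a shared standard, with Ponceau-S histones for normalization and lighter exposures for quantitation. Adriamycin for 24 h (NTERA-2 1 μM, H108 2 μM) served as a DNA-break control.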

NTERA-2 ECCs = assay: Immunoblotting of total cell extracts; assay type: cell-based, human
Method in brief: as §4

H1 ESCs = assay: Immunoblotting of total cell extracts; assay type: cell-based, human
Method in brief: as §4

[8] = system: NTERA-2 teratocarcinoma xenografts; assay: Teratocarcinoma xenograft, daily intraperitoneal injections; assay type: in vivo, mice
Method in brief: (§5)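 Six-week-old female […] BALB/c nude mice were injected subcutaneously in the lower right flank with 200 μL of 50% Matrigel holding 2 million NTERA-2 or 5 million GCT27D.C1 cells (eight mice per model). Once tumors were palpable, mice received 40 mg/kg test compound i.p. daily (DMSO solution diluted in sunflower oil to 200 μL) or vehicle. Tumor volume was calculated as length × width² × 0.5 from calipers, TGI was calculated, and body weight was tracked. Tumors were harvested 15 days later.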

[9] = system: GCT27D.C1 teratocarcinoma xenografts; assay: as above; assay type: in vivo, mice
Method in brief: as §5

Toxicity studies in mice = assay type: in vivo, mouse; conditions: doses from 20 to 100 mg/kg body weight
[10] = Maximum solubility in DMSO; assay type: physicochemical
[11] = H108, 2.5 μM WX8, normalized to histones
[12] = H108 fibroblasts, 2.5 μM WX8 or 2 μM Adriamycin 24 h
[13] = NTERA-2, 2.5 μM WX8, normalized to histones
[14] = H1, 2.5 μM WX8, normalized to histones

C(=N\Nc1nc(Nc2ccccc2)nc(N2CCOCC2)n1)/c1c[nH]c2ccccc12 [WX8]
pIC50 [1]: < 5.00
Difference in ATP loss, differentiated vs pluripotent cells ([2]; ratio of average IC50): 13 fold
pIC50 ([2]; read-out: IC50 ATP loss, on average, average over human pluripotent cells): 5.92
pIC50 (differentiated cells [3]): 4.80
Difference in DNA loss, differentiated vs pluripotent cells (human pluripotent cells; ratio of average IC50): 24 fold
pIC50 (human pluripotent cells; read-out: IC50 DNA loss, on average, average over human pluripotent cells): 5.55
pIC50 (differentiated cells [4]): 4.17
Difference in the initiation of PCD, differentiated vs pluripotent cells [5]: 35 fold
pIC50 (differentiated cells [6]): 4.09
pIC50 (VeroE6 cells): 6.35
pIC50 (differentiated cells [7]): < 4.00
Accumulation of p62 protein (H108 fibroblasts; [11]): 13 fold
Accumulation of total LC3 protein (H108 fibroblasts; [11]): 10 fold
CASP3 cleavage (H108 fibroblasts; [12]): Neither WX8 nor Adriamycin induced cleavage
PARP cleavage (H108 fibroblasts; [12]): Neither WX8 nor Adriamycin induced cleavage
CASP3 cleavage (NTERA-2 ECCs; NTERA-2, 2.5 μM WX8): < 2%
PARP cleavage (NTERA-2 ECCs; NTERA-2, 2.5 μM WX8): 41%
Accumulation of p62 protein (NTERA-2 ECCs; [13]): 9 fold
Accumulation of total LC3 protein (NTERA-2 ECCs; [13]): 4 fold
CASP12 cleavage (NTERA-2 ECCs; NTERA-2, WX8): < 2%
Cleaved CASP7 (NTERA-2 ECCs; NTERA-2, WX8): not detected
CASP3 cleavage (H1 ESCs; H1, 2.5 μM WX8): < 2%
PARP cleavage (H1 ESCs; H1, 2.5 μM WX8): 20%
Accumulation of p62 protein (H1 ESCs; [14]): < 2 fold
Accumulation of total LC3 protein (H1 ESCs; [14]): 2 fold
CASP12 cleavage (H1 ESCs; H1, WX8): < 2%
Cleaved CASP7 (H1 ESCs; H1, WX8): not detected
Tumor growth inhibition (TGI) ([8]; NTERA-2 tumors, 40 mg WX8/kg daily i.p.): 71%
Mouse body weights ([8]; NTERA-2 xenograft mice, 40 mg WX8/kg daily i.p.): maintained
Effect on teratocarcinoma xenografts ([8]; NTERA-2 xenografts, intraperitoneal injections of WX8): Eliminated stem cells and inhibited tumor growth
Tumor growth inhibition (TGI) ([9]; GCT27D.C1 tumors, 40 mg WX8/kg daily i.p.): 78%
OCT4-, SOX2- and Ki67-stained cells in tumor slices ([9]; GCT27D.C1 tumors, 40 mg WX8/kg daily i.p., immunohistochemistry): selectively eliminated cells expressing OCT4 or SOX2 protein with no detectable effect on proliferating cells
Mouse body weights ([9]; GCT27D.C1 xenograft mice, 40 mg WX8/kg daily i.p.): maintained
Effect on teratocarcinoma xenografts ([9]; GCT27D.C1 xenografts, intraperitoneal injections of WX8): Eliminated stem cells and inhibited tumor growth
Maximum dose at which no indication of mouse impairment was observed (Toxicity studies in mice): 40 mg/kg
Maximum solubility [10]: about 30 mg WX8/350μL DMSO
